Published values gathered from unrelated publications.
Protocols differ between the studies behind these lines.
Target: Dual specificity testis-specific protein kinase 1 (TESK1, Homo sapiens, UniProt Q15569)

Compound | effect on | technique | concentration | remaining binding [%]
NS(=O)(=O)c1cc(NC(=O)Cc2ccccc2)ccc1Oc1cccc(Cl)c1 | cell-free assay | competition with immobilised ligand | 1 µM | 100
COc1ncc2cc3ccccc3nc2c1C#N | cell-free assay | competition with immobilised ligand | 5 µM | 94
O=C(Nc1cnc(Oc2ccc(F)cc2)nc1)N1CCc2ncccc2[C@@H]1c1ccc(F)cc1 | cell-free assay | competition with immobilised ligand | 1 µM | 91
COc1cnc(Nc2cccc(S(N)(=O)=O)c2)nc1N1CCN(c2ccccc2)CC1 | binding | competition with immobilised ligand | 1 µM | 100
O=C(N[C@H]1CCCCC/C=C\C2C[C@@]2(C(=O)O)NC(=O)[C@@H]2C[C@@H](Oc3ccncc3)CN2C1=O)OC1CCCC1 (some centres unmarked) | binding | competition with immobilised ligand | 1 µM | 97
CN(C)c1nccc(-c2cnn3ncccc23)n1 | binding |  | 1 µM | 100
O=C(c1ccc(Nc2ncc(Cl)c(-c3ccc(Cl)s3)n2)cc1)N1CCC(N2CCCC2)CC1 | binding | competition with immobilised ligand | 1 µM | 99
CN(C)c1nccc(-c2cnc3ncccn23)n1 | binding |  | 1 µM | 90
CCS(=O)(=O)c1cc2cc(C[C@@](O)(CC(C)(C)c3ccc(F)cc3C(N)=O)C(F)(F)F)[nH]c2cn1 | cell-free assay | competition with immobilised ligand | 1 µM | 77
O=C(NCCCN1CCOCC1)c1ccc(Nc2ncc(Cl)c(-c3ccc(Cl)s3)n2)cc1 | binding | competition with immobilised ligand | 1 µM | 100
CNC(=O)[C@@H]1CC[C@@H](n2c(-c3ccc4cnccc4c3)nc3ccc(C(=O)NCc4cccc(C(N)=O)c4)cc32)C1 | binding | competition with immobilised ligand | 1 µM | 100
O=C(NCCCN1CCOCC1)c1ccc(Nc2nccc(-c3cc4ccccc4s3)n2)cc1 | binding | competition with immobilised ligand | 1 µM | 77
C[C@H]1CCN(c2nccc(-c3cnn4ncccc34)n2)C1 | binding |  | 1 µM | 100
O=C(Nc1c[nH]nc1C(=O)NC1CCNCC1)c1cc(F)cc(F)c1 | binding | competition with immobilised ligand | 1 µM | 100
COc1ccnn2ncc(-c3ccnc(N(C)C)n3)c12 | binding |  | 1 µM | 100
Cc1c[nH]c2nccc(Oc3c(F)cc(Nc4cc(Cl)nc(N)n4)cc3F)c12 | cell-free assay | competition with immobilised ligand | 0.1 µM | 100
N[C@@H]1CCN(c2nccc(-c3cnn4ncccc34)n2)C1 | binding |  | 1 µM | 100
Nc1cnc(N2CCc3cc(S(=O)(=O)Nc4c(F)cc(Cl)cc4F)cc(N4CCCC4=O)c32)nc1 | cell-free assay | competition with immobilised ligand | 1 µM | 100
CN(CCCC(F)(F)F)c1nccc(-c2cnn3ncccc23)n1 | binding |  | 1 µM | 67
C[C@@H](c1ccc(-n2cnc3c(N)ncnc32)cc1)N1CCc2nn(C)c(Cc3ccccc3)c2C1=O | binding | competition with immobilised ligand | 0.1 µM | 87
